Screening results: PubChem, several laboratories
CSN deneddyl inh = CSN deneddylation inhibition; Purified CSN, SCF-Nedd8-OG deneddylation, fluorescence polarization; inhibition, % at 12.5 µM; 360,000 tested, 0.38% active;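 active = pattern-corrected inhibition above about 35%, with an unprinted fluorescence ratio check between 0.5 and 1.5, limit read from the data, passing the limit was not always enough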;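 also: 0% = enzyme with substrate and 100% = substrate without enzyme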
Target sequence (Q92905 whole entry, looked up, one chain of several): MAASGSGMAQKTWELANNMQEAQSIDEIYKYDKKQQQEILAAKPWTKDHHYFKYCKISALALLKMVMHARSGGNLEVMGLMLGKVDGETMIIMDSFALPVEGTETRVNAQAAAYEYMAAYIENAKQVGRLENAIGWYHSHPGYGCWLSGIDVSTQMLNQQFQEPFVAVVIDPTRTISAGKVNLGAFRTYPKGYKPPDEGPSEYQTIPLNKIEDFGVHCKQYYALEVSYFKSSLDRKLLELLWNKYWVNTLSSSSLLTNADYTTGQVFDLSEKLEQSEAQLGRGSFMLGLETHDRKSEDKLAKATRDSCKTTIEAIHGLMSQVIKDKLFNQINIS
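Test system: Human Csn5 produced in HEK293T cells | Compound: 12.5 µM single point | Times: 90 min, room temperature | Signal: Fluorescence polarization readout | Read-out basis: % inhibition of substrate cleavage by Csn5 | Controls: no-enzyme wells high, enzyme-with-substrate wells low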
Rpn11 inh = inhibitors of human proteasome Rpn11 | O00487 | human 26S proteasome, Ub4-pepOG fluorescence polarization; 20S core pre-blocked with epoxomicin | inhibition, % at 20 µM | 360,000 tested, 0.59% active | AID 588493;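 active = inhibition at 20 µM, scaled to each plate's controls, above about 33%, limit read from the data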
Target sequence (O00487 whole entry, looked up): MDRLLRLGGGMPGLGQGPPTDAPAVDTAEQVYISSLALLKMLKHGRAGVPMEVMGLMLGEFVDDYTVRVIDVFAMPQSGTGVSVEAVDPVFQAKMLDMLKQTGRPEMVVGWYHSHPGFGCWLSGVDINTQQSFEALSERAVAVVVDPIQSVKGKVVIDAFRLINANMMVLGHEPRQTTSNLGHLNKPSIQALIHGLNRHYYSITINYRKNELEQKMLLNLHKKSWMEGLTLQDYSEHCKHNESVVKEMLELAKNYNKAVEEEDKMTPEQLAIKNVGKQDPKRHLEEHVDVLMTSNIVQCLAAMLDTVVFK
HNF4A DNA FP = change in binding of human HNF4 alpha to DNA | 360,000 tested, 0.3% active | HNF4a-FITC DNA binding, fluorescence polarization, 1 h | P41235 | activity change, % at 10 µM; in the data active = activity change above about 30%, passing the limit was not always enough
IDE cell inh = inhibitors of human insulin-degrading enzyme in cells; HEK cells, FAbetaB cleavage, fluorescence polarization; P14735; inhibition, % at 5.59 µM; AID 434962; 320,000 tested, 0.41% active;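 active = percent inhibition above the average of all tested compounds plus 3 SD, set per screening campaign, cut at about 16% in these data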;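 also: IDE supplied by intact live HEK cells; FP after avidin binding of uncleaved biotin substrate so inhibition keeps polarization high; 0% = DMSO wells and 100% = 60 µM reference IDE inhibitor Ii1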
IDE act = activators of human insulin-degrading enzyme in cells; P14735; HEK cells, FAbeta-B cleavage, fluorescence polarization; 0% vehicle, 100% cell-free pure enzyme wells; activation, % at 5.96 µM; 340,000 tested, 0.073% active;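 active = activation above the mean of all tested compounds plus 3 SD, set per screening campaign, cut at about 17% in these data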
TPT1 inhibitor = C. albicans TPT1 enzyme inhibition. recombinant caTPT1, FP RNA substrate dephosphorylation. inhibition, % at 5 µM. 300,000 tested, 0.81% active. AID 1962;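 active = inhibition above the mean of all tested compounds plus 3 SD, set per screening campaign, cut at about 24% in these data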;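 also: plate controls were DMSO alone for no effect and ferristatin control at 100 nM for full effect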
CSN5 deneddyl = validation of inhibitors of human CSN-mediated cullin deneddylation; AID 720654; Csn5 deneddylation of SCF-Nedd8OG, fluorescence polarization, 90 min; inhibition, % at 16.6 µM; 540 tested, 62% active; shares compounds with CSN deneddyl inh; in the data active = inhibition above about 50%;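 also: 0% = DMSO with enzyme and 100% = no enzyme wells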
MMP-2 counter = blocks human MMP-2 in a CSN deneddylation counter-screen; 540 tested, 33% active; shares compounds with CSN deneddyl inh; inhibition, % at 16.6 µM; recombinant MMP-2, FRET substrate fluorescence, 60 min;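 active = corrected plate-normalized z-score of 5 or more, or -5 or less, or inhibition of 15% or more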;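 also: plate controls were DMSO wells with enzyme for no effect and buffer wells lacking MMP-2 for full effect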
Thrombin counter = thrombin (bovine) inhibition, counter-screen for CSN hits | shares compounds with CSN deneddyl inh | bovine thrombin cleavage of Ub4-pepOG, fluorescence polarization | inhibition, % at 16.6 µM | 540 tested, 49% active | AID 720656;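 active = inhibition at or above a set limit, with a fluorescence interference ratio between 0.5 and a set maximum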
* = called active by the depositor; . = no result shown; ! = repeats disagree. The list is not random: actives were taken first. Their share in the collection is about 1.7%.

SMILES | CSN deneddyl inh | Rpn11 inh | HNF4A DNA FP | IDE cell inh | IDE act | TPT1 inhibitor | CSN5 deneddyl | MMP-2 counter | Thrombin counter
CCCS(=O)(=O)NC(=O)C1(C)CCN(C(=O)c2cc(F)ccc2C)C1 (stereo not given) | 1 | 1 | 4 | . | . | . | . | . | .
Cc1ccc(C)c(S(=O)(=O)Nc2ccc3oc(C)c(C(=O)O)c3c2)c1 | 40* | -6 | -31 | -5 | -1 | -2 | 53 | 12 | 7
CCOc1ccc(/C=C/C2=Cc3c(sc(NC(=O)CSc4n[nH]c(N)n4)c3C#N)C(C)(C)C2)cc1 | 44* | . | 42* | -5 | 2 | 57* | 72* | 7 | 35*
O=C(CSc1n[nH]c(=O)[nH]c1=O)Nc1ccc2c(c1)C(=O)c1ccccc1C2=O | 48* | 4 | -68 | 4 | 1 | -8 | . | 69* | -9
Cc1cccc(N2CCN(C(=O)Cc3ccc(-n4c(=O)[nH]c5ccsc5c4=O)cc3)CC2C)c1 (stereo not given) | 0 | 2 | 0 | 1 | 2 | 0 | . | . | .
C#CCNC(=O)c1ccc2sc([C@@H]3O[C@H](CO)[C@H](O)[C@H](O)[C@H]3O)nc2c1 | -6 | 3 | 0 | . | . | . | . | . | .
CC(C)C[C@H]1CNC(=S)N1CC1CCN(CCCCc2ccccc2)CC1 | 6 | 2 | 5 | . | 3 | . | . | . | .
O=C(Nc1cccc(Cl)c1Cl)c1csc([C@H]2C[C@H](O)[C@@H](CO)O2)n1 | 2 | -4 | -1 | . | . | . | . | . | .
Nc1ccc(Cn2ccc3c4c(N)nc(N)nc4ccc32)cc1 | 39* | -2 | -5 | . | 5 | . | 93* | 0 | 11
c1ccc(CSc2nnc(-c3ccco3)o2)cc1 | -6 | -1 | -1 | 3 | 0 | 1 | . | . | .
O=C(Nc1nc2ccsc2c(=O)s1)c1ccc(F)cc1Cl | 9 | 3 | -2 | 5 | 10 | -3 | . | . | .
CCOc1ccc(C(=O)Nc2cc(-c3nc4ccccc4[nH]3)ccc2Cl)cc1[N+](=O)[O-] | 111* | -30 | 202 | 1 | -9 | -1 | . | -4 | -7
O=C(O)c1cc(-c2ccc(/C=C3\NC(=O)N(c4ccc(Cl)cc4)C3=O)o2)ccc1Cl | 40* | 16 | -35 | 2 | -1 | 3 | 26 | 18* | 10
Cc1c2ccccc2c(C)c2c1ccc1ccccc12 | -3 | 4 | 0 | 3 | 3 | -2 | . | . | .
CCCCn1c(NS(=O)(=O)c2ccc(C)cc2)c(S(=O)(=O)c2ccccc2)c2nc3ccccc3nc21 | 69* | 22 | -4 | -1 | -2 | 2 | 101* | 5 | -34
CCN1/C(=C/C(C)=C/c2sc3ccccc3[n+]2CC)Sc2ccccc21 | 77* | 121* | 197* | 12 | -15 | -41 | 22 | 50*! | 113*
CCOC(=O)N1CCN(C(c2ccnc3ccccc23)c2nnnn2-c2ccc3c(c2)OCCO3)CC1 (stereo not given) | -7 | . | -1 | . | . | . | . | . | .
Cn1nc(-c2ccccn2)nc2c(=O)n(C)c(=O)nc1-2 | 57* | 23 | 153* | 1 | 7 | -5 | 28 | -4 | -27
Cc1nnc(SCC(=O)N2CC(=O)Nc3ccccc32)n1C | -2 | 3 | 1 | 2 | -2 | 1 | . | . | .
Nc1cccc2c1C(=O)N(C(=O)/C=C/c1cccc(Br)c1)C2=O | 41* | 10 | -10 | . | 6 | . | 68* | 4 | 46*
COc1ccc(S(=O)(=O)N2CCC(C(=O)N[C@@H](C)C(=O)NCc3ccco3)CC2)cc1 | -2 | 7 | -2 | . | . | . | . | . | .
NC1=NC(=O)/C(=C\c2ccco2)S1 | 36* | -11 | -21 | -6 | 4 | -2 | 70* | 17* | -6
CC1(C)CC[C@]2(C(=O)n3ccnc3)CC[C@]3(C)[C@H](C(=O)C=C4[C@@]5(C)C=C(C#N)C(=O)C(C)(C)[C@@H]5CC[C@]43C)[C@@H]2C1 | 39* | 4 | -19 | . | 0 | . | 56* | 0 | 8
COCCCN1C(=O)C(CC(=O)NCc2cccs2)CC(C(=O)N2CCCCCC2)=C1C (stereo not given) | -6 | . | 5 | . | . | . | . | . | .
COCC(=O)N[C@H]1C=C[C@@H](CC(=O)OC)O[C@@H]1CO | 2 | . | 3 | . | . | . | . | . | .
SMILES | CSN deneddyl inh | Rpn11 inh | HNF4A DNA FP | IDE cell inh | IDE act | TPT1 inhibitor | CSN5 deneddyl | MMP-2 counter | Thrombin counter
O=C1NC(=Nc2ccc(O)cc2)S/C1=C\C=C\c1ccco1 | 48* | 11 | -1 | 1 | -1 | 6 | 92* | 7 | -10
CNC(=O)c1nn(C)c(=O)[nH]c1=O | -2 | 3 | 0 | . | 9 | . | . | . | .
O=S1(=O)CCN(Cc2cccnc2)CC1 | 4 | -1 | 3 | . | . | . | . | . | .
COc1ccc([C@H]2N[C@]3(CCCN(Cc4ccc(C(F)(F)F)cc4)C3=O)[C@H]3C(=O)N(C)C(=O)[C@@H]23)cc1 | 1 | -5 | -2 | . | . | . | . | . | .
Nc1cccc2cc(S(=O)(=O)O)ccc12 | 37* | 3 | -27 | . | -1 | . | 67* | 10 | -11
CCCCNC1=CC(=O)C(=O)c2ccccc21 | 48* | 4 | -3 | 3 | 1 | -2 | 87* | 4 | 0
COc1ccc(/C(C)=N/NC(=O)c2nnn(-c3nonc3N)c2-c2cccs2)cc1 | -1 | 0 | 2 | 2 | -2 | -1 | . | . | .
CCc1cc(=O)oc2cc(C)c(CN3CCCC3)c(O)c12 | 37* | 24 | -11 | -2 | 3 | 2 | 89* | 11 | 4
Cc1ccc(Nc2cnn(C34CC5CC(CC(CC(=O)O)(C5)C3)C4)c(=O)c2Cl)cc1 | -7 | 12 | -3 | 14 | -13 | 0 | . | . | .
COC(=O)c1ccc2c(c1)C(C)(C)C(/C=C/c1ccccc1O)=[N+]2C | 44* | . | 37* | 13 | -19 | 19 | 68* | -12 | 30*
O=c1c2c3c(sc2[nH]c(=S)n1Cc1ccco1)CCC3 | 45* | 7 | -12 | -1 | 1 | 3 | 92* | 34* | -2
Cc1c(CCC(=O)O)c(=O)oc2c(C)c3occ(-c4ccc(Br)cc4)c3cc12 | 39* | 12 | -2 | . | -3 | . | 26 | 30* | -5
CCOC(=O)N1CCC2(CC1)C(C#N)=C(N)Oc1c2sc2nc(C)cc(C)c12 | -4 | 2 | -1 | 0 | -8 | 2 | . | . | .
CCCc1nc2c(=O)n(C)c(=O)nc-2n(C)n1 | 76* | 10 | 157* | . | 0 | . | -10 | 5 | -28
